# Measured values of several laboratories.
# Protocols differ between the studies behind these lines.
# Target: Serine/threonine-protein kinase TAO3 (TAOK3, Homo sapiens, UniProt Q9H2K8)
# Residues used in one study (Q9H2K8 1-898): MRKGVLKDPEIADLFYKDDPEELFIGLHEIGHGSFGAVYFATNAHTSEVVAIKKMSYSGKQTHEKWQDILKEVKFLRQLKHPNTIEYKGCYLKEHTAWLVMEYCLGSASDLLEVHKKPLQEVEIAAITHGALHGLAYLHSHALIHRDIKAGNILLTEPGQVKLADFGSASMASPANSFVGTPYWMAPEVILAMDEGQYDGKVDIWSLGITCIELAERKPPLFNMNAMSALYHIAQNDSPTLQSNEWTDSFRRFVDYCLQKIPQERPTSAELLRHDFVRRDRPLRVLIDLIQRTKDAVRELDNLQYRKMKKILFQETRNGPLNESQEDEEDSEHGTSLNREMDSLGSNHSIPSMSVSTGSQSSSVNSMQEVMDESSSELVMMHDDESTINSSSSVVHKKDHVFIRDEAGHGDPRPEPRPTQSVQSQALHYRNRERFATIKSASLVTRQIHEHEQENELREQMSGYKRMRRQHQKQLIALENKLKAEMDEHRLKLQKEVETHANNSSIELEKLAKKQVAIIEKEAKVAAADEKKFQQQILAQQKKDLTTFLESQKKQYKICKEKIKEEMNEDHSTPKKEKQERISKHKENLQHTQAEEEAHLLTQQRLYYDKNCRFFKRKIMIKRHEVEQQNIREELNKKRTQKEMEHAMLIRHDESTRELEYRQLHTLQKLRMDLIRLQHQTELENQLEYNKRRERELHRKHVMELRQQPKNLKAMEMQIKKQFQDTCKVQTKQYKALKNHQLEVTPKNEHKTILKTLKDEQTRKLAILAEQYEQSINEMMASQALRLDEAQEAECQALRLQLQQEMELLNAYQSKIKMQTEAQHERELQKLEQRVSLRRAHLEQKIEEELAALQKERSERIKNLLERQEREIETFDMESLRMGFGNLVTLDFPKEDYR
Structure (SMILES),test,setting,remaining binding
C[C@@H]1CCN(c2nccc(-c3cnn4ncccc34)n2)C1,binding,1 µM,90%
Cc1cnc(Nc2ccc(C(=O)N3CCC(N4CCCC4)CC3)cc2)nc1-c1cc2ccccc2s1,"binding, competition with immobilised ligand",1 µM,77%
C=CC(=O)N1CCC(C(=O)NCC(=O)N2CCN(c3nc(-c4cnc(N)nc4C(F)F)nc(N4CCOCC4)n3)CC2)CC1,"binding, competition with immobilised ligand",1 µM,77%
CC1CCCN1c1nccc(-c2cnn3ncccc23)n1 (stereo not shown),binding,1 µM,48%
CCC(=O)N[C@H]1CC[C@@H](C(=O)N(C)c2ccc(-c3nc4ccccc4o3)cc2)C1,"cell-free assay, competition with immobilised ligand",1 µM,70%
O=C(c1ccc(Nc2nccc(-c3cc4ccccc4s3)n2)cc1)N1CCC(N2CCCC2)CC1,"binding, competition with immobilised ligand",1 µM,100%
Cc1cnn2ncc(-c3ccnc(N(C)C)n3)c2c1,binding,1 µM,91%
O=C(NCCCN1CCOCC1)c1ccc(Nc2nccc(-c3cc4ccccc4s3)n2)cc1,"binding, competition with immobilised ligand",1 µM,82%
COc1cnc(Nc2cccc(S(N)(=O)=O)c2)nc1N1CCN(c2ccccc2)C(=O)C1,"binding, competition with immobilised ligand",1 µM,93%
CN1CCN(c2cnc3c(C4CCN(C(=O)c5ccc(OC(F)(F)F)cc5N)CC4)ncnc3c2)CC1,"cell-free assay, competition with immobilised ligand",1 µM,100%
C[C@@H](c1ccc(-n2cnc3c(N)ncnc32)cc1)N1CCc2nn(C)c(Cc3ccccc3)c2C1=O,"binding, competition with immobilised ligand",0.1 µM,77%
CS(=O)(=O)c1cc(C2(NC(=O)c3cncc4c3cnn4-c3ccc(F)cc3)CC2)ccn1,"cell-free assay, competition with immobilised ligand",1 µM,97%
COc1cnc(Nc2cccc(S(N)(=O)=O)c2)nc1N1CCN(c2ccccc2)CC1,"binding, competition with immobilised ligand",1 µM,85%
O=C(NCC1CCOCC1)c1n[nH]cc1NC(=O)c1c(F)cccc1F,"binding, competition with immobilised ligand",1 µM,45%
C[C@@H]1CN(c2cc(-c3nn(C)c4ccc(OC5(C)CC5)cc34)ncn2)C[C@H](C)O1,"binding, competition with immobilised ligand",1 µM,35%
F[C@@H]1CCN(c2nccc(-c3cnn4ncccc34)n2)C1,binding,1 µM,55%
Cn1cc(Cl)c2c(Oc3c(F)cc(Nc4cc(Cl)nc(N)n4)cc3F)ccnc21,"cell-free assay, competition with immobilised ligand",0.1 µM,100%
COc1ncc2cc3ccccc3nc2c1C#N,"cell-free assay, competition with immobilised ligand",5 µM,100%
N[C@@H]1CCN(c2nccc(-c3cnn4ncccc34)n2)C1,binding,1 µM,100%
CC1=C(C#N)[C@@H](c2ccc3[nH]nc(C)c3c2)C(C#N)=C(c2ccc(Cl)cc2)N1,"cell-free assay, competition with immobilised ligand",1 µM,100%
COc1ccnn2ncc(-c3ccnc(N(C)C)n3)c12,binding,1 µM,82%
CCN1CCN(Cc2ccc(C(=O)Nc3ccc(C)c(Oc4ccc5c(c4)CC(=O)N5)c3)cc2C(F)(F)F)CC1,"binding, competition with immobilised ligand",1 µM,100%
